# ChEMBL document CHEMBL3853295, “Design and synthesis of novel pyrazolo[1,5-a]pyrimidine derivatives bearing nitrogen mustard moiety and evaluation of their antitumor activity in vitro and in vivo” (Eur J Med Chem, 2016)
# What was measured:
# Assay type in all cases: functional, cell-based
# [1] = Cytotoxicity against human HepG2 cells after 72 hrs by MTT assay; conditions: HepG2, 72 h
# Summary of the method: (§1)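 Cells cultured in DMEM or RPMI 1640 with 10% FBS. Seeded at about 2 × 10^3 per well and grown 24 h at 37 °C, 5% CO2. Compounds added at final 0.1–1000 uM for 72 h, 5 wells per concentration. MTT added for 4 h at 37 °C, then lysis overnight. Absorbance read at 570 nm against a 650 nm reference; IC50 calculated.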
# [2] = Cytotoxicity against human DU145 cells after 72 hrs by MTT assay; conditions: DU-145, 72 h; summary of the method: as §1
# [3] = Cytotoxicity against human MCF7 cells after 72 hrs by MTT assay; conditions: MCF7, 72 h; summary of the method: as §1
# [4] = Cytotoxicity against human SH-SY5Y cells after 72 hrs by MTT assay; summary of the method: as §1
# [5] = Cytotoxicity against human A549 cells after 72 hrs by MTT assay; conditions: A549, 72 h; summary of the method: as §1
SMILES,IC50 [1] [µM],IC50 [2] [µM],IC50 [3] [µM],IC50 [4] [µM],IC50 [5] [µM]
N#Cc1cnn2c(Nc3cccc(N(CCCl)CCCl)c3)cc(CN3CCC(c4ccccc4)CC3)nc12,> 100,> 100,> 100,> 100,> 100
N#Cc1cnn2c(Nc3cccc(Br)c3)cc(CN(CCCl)CCCl)nc12,49.7,> 100,41,> 100,> 100
Cc1cccc(Nc2cc(CN(CCCl)CCCl)nc3c(C#N)cnn23)c1,62.1,35,25.8,79.9,> 100
N#Cc1cnn2c(Nc3ccc(F)c(Cl)c3)cc(CN(CCCl)CCCl)nc12,89.4,27.4,76.8,> 100,> 100
N#Cc1cnn2c(Nc3ccc(Br)cc3)cc(CN(CCCl)CCCl)nc12,37.2,33.1,28.3,49.1,61.4
CN(C)C1CCN(Cc2cc(Nc3cccc(N(CCCl)CCCl)c3)n3ncc(C#N)c3n2)CC1,9.22,27,25.2,15.3,12.7
N#Cc1cnn2c(Nc3ccc(N(CCCl)CCCl)cc3)cc(CN3CCOCC3)nc12,5.51,10.7,11.3,6.71,13.6
N#Cc1cnn2c(Nc3ccccc3Br)cc(CN(CCCl)CCCl)nc12,> 100,> 100,> 100,> 100,> 100
N#Cc1cnn2c(Nc3cc(F)cc(F)c3)cc(CN(CCCl)CCCl)nc12,> 100,> 100,84.4,> 100,> 100
N#Cc1cnn2c(Nc3ccc(N(CCCl)CCCl)cc3)cc(CN3CCC(c4ccccc4)CC3)nc12,> 100,> 100,> 100,> 100,> 100
N#Cc1cnn2c(Nc3cccc(N(CCCl)CCCl)c3)cc(CN3CCOCC3)nc12,33.4,> 100,> 100,61,> 100
CCOC(=O)C1CCN(Cc2cc(Nc3ccc(N(CCCl)CCCl)cc3)n3ncc(C#N)c3n2)CC1,74.2,> 100,> 100,74.1,> 100
Cc1ccccc1Nc1cc(CN(CCCl)CCCl)nc2c(C#N)cnn12,> 100,> 100,99.2,> 100,> 100
N#Cc1cnn2c(Nc3ccc(Cl)cc3)cc(CN(CCCl)CCCl)nc12,39.3,42.9,33,50.6,79.5
N#Cc1cnn2c(Nc3ccc(C(F)(F)F)cc3)cc(CN(CCCl)CCCl)nc12,55.5,95.1,33,> 100,> 100
N#Cc1cnn2c(Nc3cccc(N(CCCl)CCCl)c3)cc(CN3CCC(O)CC3)nc12,29.7,> 100,70.4,36.7,35.8
CN1CCN(Cc2cc(Nc3cccc(N(CCCl)CCCl)c3)n3ncc(C#N)c3n2)CC1,17.6,50.5,41.1,15.3,19.5
N#Cc1cnn2c(Nc3cccc(N(CCCl)CCCl)c3)cc(CN3CCC(CO)CC3)nc12,18.4,33.4,41.1,30.7,27.9
C#Cc1cccc(Nc2cc(CN(CCCl)CCCl)nc3c(C#N)cnn23)c1,44.2,83.1,34,> 100,> 100
Cc1cc(C)cc(Nc2cc(CN(CCCl)CCCl)nc3c(C#N)cnn23)c1,59.4,> 100,> 100,> 100,97.4
